pKi: −log10 of the molar value.
What follows are compounds tested against T1, Protein-glutamine gamma-glutamyltransferase (Homo sapiens, UniProt P21980) (assay: Inhibition of human recombinant TG2 expressed in Escherichia coli).
T1 sequence (P21980 whole entry): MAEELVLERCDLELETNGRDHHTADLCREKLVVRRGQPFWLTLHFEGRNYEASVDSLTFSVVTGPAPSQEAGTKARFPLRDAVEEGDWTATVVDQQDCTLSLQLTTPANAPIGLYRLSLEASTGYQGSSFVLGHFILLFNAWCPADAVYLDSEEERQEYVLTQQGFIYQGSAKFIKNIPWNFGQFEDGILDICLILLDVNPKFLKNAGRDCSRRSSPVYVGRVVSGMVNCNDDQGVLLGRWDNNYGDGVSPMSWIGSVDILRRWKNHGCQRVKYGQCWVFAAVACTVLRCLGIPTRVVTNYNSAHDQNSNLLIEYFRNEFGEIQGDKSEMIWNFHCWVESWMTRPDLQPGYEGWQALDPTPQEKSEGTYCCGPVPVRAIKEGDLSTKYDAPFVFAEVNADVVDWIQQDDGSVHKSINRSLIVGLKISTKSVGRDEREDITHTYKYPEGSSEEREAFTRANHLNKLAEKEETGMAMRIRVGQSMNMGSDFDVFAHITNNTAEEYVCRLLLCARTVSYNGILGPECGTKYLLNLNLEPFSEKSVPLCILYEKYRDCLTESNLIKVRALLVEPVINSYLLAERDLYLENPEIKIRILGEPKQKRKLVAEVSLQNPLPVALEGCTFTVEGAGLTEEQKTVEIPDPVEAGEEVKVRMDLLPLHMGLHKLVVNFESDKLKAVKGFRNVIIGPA
Method in brief: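 Enzyme purified to >90%. Inhibitor at 0.001–0.3 mM. Reaction started by adding TG2; NADH loss read at 340 nm. KI and kinh came from fitting progress curves to irreversible-inhibition equations.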

| SMILES | pKi |
| --- | --- |
| O=C(N[C@@H](Cc1ccc(O)cc1)C(=O)NCC1CC(Br)=NO1)OCc1cnc2ccccc2c1 (some centres undefined) | 4.39 |
| O=C(N[C@@H](Cc1c[nH]c2ccc(F)cc12)C(=O)NC[C@@H]1CC(Br)=NO1)OCc1cnc2ccccc2c1 | 5.89 |
| O=C(NC[C@@H]1CC(Br)=NO1)[C@@H]1CCCN1C(=O)OCc1cnc2ccccc2c1 | 4.96 |
| O=C(NC(Cc1c[nH]c2cc(F)ccc12)C(=O)NCC1CC(Br)=NO1)OCc1ccccc1 (centres undefined) | 4.74 |
| O=C(NC(Cc1c[nH]c2cccc(F)c12)C(=O)NCC1CC(Br)=NO1)OCc1ccccc1 (centres undefined) | 4.00 |
| O=C(NC(Cc1c[nH]c2ccc(F)cc12)C(=O)NCC1CC(Br)=NO1)OCc1cnc2ccccc2c1 (centres undefined) | 4.74 |
| O=C(N[C@@H](Cc1c[nH]c2ccc(F)cc12)C(=O)NCC1CC(Br)=NO1)OCc1cnc2ccccc2c1 (some centres undefined) | 5.40 |
| O=C(NC(Cc1c[nH]c2ncccc12)C(=O)NCC1CC(Br)=NO1)OCc1ccccc1 (centres undefined) | 4.66 |

The remaining lines, values ahead:

| pKi | SMILES |
| --- | --- |
| 4.29 | COc1ccc2[nH]cc(CC(NC(=O)OCc3cnc4ccccc4c3)C(=O)NCC3CC(Br)=NO3)c2c1 (centres undefined) |
| 4.72 | O=C(NC(Cc1c[nH]c2ccc(F)cc12)C(=O)NCC1CC(Br)=NO1)OCc1ccccc1 (centres undefined) |
| 4.52 | O=C(N[C@@H](Cc1ccc(O)cc1)C(=O)NC[C@@H]1CC(Br)=NO1)OCc1cnc2ccccc2c1 |
| 4.17 | O=C(N[C@@H](Cc1ccc(O)cc1)C(=O)NC[C@@H]1CC(Br)=NO1)OCc1ccccc1 |
| 4.47 | O=C(NC(Cc1c[nH]c2ccc(O)cc12)C(=O)NCC1CC(Br)=NO1)OCc1cnc2ccccc2c1 (centres undefined) |
| 3.86 | O=C(NCC1CC(Br)=NO1)C1Cc2ccccc2N1C(=O)OCc1ccccc1 (centres undefined) |

Reference: ChEMBL document CHEMBL1138203, “Structure-activity relationship analysis of the selective inhibition of transglutaminase 2 by dihydroisoxazoles” (J Med Chem, 2006)
